Active and inactive are the calls of the source. The calls are words filed in the database; no cut-off is given here.
How the values were obtained:
[1] = biological target: T1, Signal transducer and activator of transcription 3 (Homo sapiens, UniProt P40763); experiment: Inhibition of Flag-tagged STAT3 dimerization (unknown origin) expressed in HEK293T cells after 24 hrs by confocal microscopic analysis; assay type: cell-based; settings: dose 1-3 µM
In short: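 HEK-293T cells transfected with HA-STAT3 and Flag-STAT3. After 24 h, treated with vehicle (0.1% DMSO) or compound for 24 h, with IL-6 100 ng/mL added for 30 min. Fixed in paraformaldehyde, permeabilised with Triton X-100, stained with anti-HA and anti-Flag plus Alexa 488/555 secondaries and DAPI. Confocal imaging for colocalisation.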

[2] = Toxicity in NOD/SCID mouse xenografted with patient-derived breast cancer cells assessed as lethargy at 5 to 15 mg/kg, iv administered once daily for 20 days; assay type: organism-based; settings: in vivo, 480 h, dose 5-15 mg/kg, time 20 day
[3] = biological target: T1, Signal transducer and activator of transcription 3; experiment: Inhibition of STAT3 dependent transcriptional activity (unknown origin) expressed in HEK293T cells at 1 to 3 uM after 24 hrs by Dual-luciferase reporter gene assay; assay type: cell-based; settings: dose 1-3 µM
In short: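 HEK-293T cells (2.5×10^4/well) co-transfected with pGL3-STAT3 (seven STAT3 binding-site copies; 50 ng), STAT3C (50 ng) and TK-Renilla (40 ng). After 24 h, treated with vehicle or compound for 24 h. Dual firefly/Renilla luciferase read on a luminometer.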

[4] = test system: H9c2; experiment: Antiproliferative activity against rat H9C2 cells assessed as reduction in cell viability after 72 hrs by CCK8 assay; assay type: cell-based; settings: H9c2, 72 h
In short: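 Cells seeded at 1000–8000 per well were grown overnight, then exposed to 0.1–100 μM compound or 0.1% DMSO vehicle for 72 h. CCK-8 was added for 0.5–4 h at 37 °C and absorbance read at 480 nm. Viability = (OD compound − blank)/(OD vehicle − blank) × 100, with medium as blank. IC50 fitted from three independent experiments.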

[5] = Tmax in Sprague-Dawley rat at 10 mg/kg, po measured up to 24 hrs by LC-MS/MS analysis; assay type: ADME, organism-based; settings: in vivo
In short: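 Male SD rats dosed orally at 10 mg/kg in DMSO/0.5% HPMC (5/95, v/v). Blood drawn at 0.25, 0.5, 1, 2, 4, 8 and 24 h for plasma. Plasma analysed by LC-MS/MS on a UPLC BEH phenyl column with 0.1% formic acid water/acetonitrile.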

[6] = biological target: T2, Signal transducer and activator of transcription 5A (Homo sapiens) (UniProt P42229); experiment: Inhibition of STAT5 DNA binding in human MDA-MB-468 cells at 3 uM after 3 hrs by EMSA analysis; assay type: cell-based
T2 sequence (whole entry): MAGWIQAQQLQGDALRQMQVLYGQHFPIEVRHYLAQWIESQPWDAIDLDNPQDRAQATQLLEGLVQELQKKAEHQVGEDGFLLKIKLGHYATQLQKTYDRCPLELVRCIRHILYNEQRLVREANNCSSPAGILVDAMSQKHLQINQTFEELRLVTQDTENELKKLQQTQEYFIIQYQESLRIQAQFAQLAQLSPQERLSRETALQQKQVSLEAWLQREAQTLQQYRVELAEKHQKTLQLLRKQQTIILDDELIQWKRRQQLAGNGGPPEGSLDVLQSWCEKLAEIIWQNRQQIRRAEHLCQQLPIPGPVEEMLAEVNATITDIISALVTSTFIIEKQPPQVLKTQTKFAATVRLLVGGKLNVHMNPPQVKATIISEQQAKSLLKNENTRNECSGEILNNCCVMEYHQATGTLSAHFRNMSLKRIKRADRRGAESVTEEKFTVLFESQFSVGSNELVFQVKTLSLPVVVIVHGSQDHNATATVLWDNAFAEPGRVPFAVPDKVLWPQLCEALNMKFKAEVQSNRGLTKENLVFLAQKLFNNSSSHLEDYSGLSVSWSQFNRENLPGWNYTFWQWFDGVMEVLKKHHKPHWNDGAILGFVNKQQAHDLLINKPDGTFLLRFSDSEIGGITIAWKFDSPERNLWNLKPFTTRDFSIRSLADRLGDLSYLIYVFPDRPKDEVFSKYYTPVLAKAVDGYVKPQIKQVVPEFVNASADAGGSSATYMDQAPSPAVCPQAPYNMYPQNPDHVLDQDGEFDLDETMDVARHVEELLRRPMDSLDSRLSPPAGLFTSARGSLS
In short: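 Cells exposed to vehicle or compound for 3 h. Nuclear extracts prepared and BCA-quantified. Nuclear protein (8–10 µg) incubated with biotinylated STAT3 or STAT5 probe, resolved on 6% native polyacrylamide gel, transferred to nylon membrane and detected with a gel-shift kit.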

[7] = Toxicity in mouse xenografted with human MDA-MB-231-4175 cells assessed as morphological change in kidney at 5 to 15 mg/kg, […] once daily for 20 days by HE staining based assay; assay type: organism-based; settings: in vivo, iv, 480 h, dose 5-15 mg/kg, time 20 day
In short: (§1)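 Female NOD-SCID mice aged 4–5 weeks, given 2×10^6–3×10^6 MDA-MB-231-4175 cells subcutaneously in the flank. At about 100 mm³ tumour volume, randomised n=6/group: vehicle (PBS with 15% Cremophor EL), 5 or 15 mg/kg intraperitoneally daily. Killed at day 20; heart, liver, spleen, lung and kidney collected for morphological examination.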

[8] = test system: MDA-MB-468; experiment: Induction of apoptosis in human MDA-MB-468 cells assessed as viable cells at 1 uM after 48 hrs by Annexin-V-FITC/propidium iodide staining based flow cytometric analysis (reference value: 95.5%); assay type: functional; settings: read-out: Activity
[9] = test system: MDA-MB-468; experiment: Induction of apoptosis in human MDA-MB-468 cells assessed as late apoptotic cells at 1 uM after 48 hrs by Annexin-V-FITC/propidium iodide staining based flow cytometric analysis (reference value: 1.25%); assay type: functional
[10] = Toxicity in NOD/SCID mouse xenografted with patient-derived breast cancer cells assessed as morphological change in spleen at 5 to 15 mg/kg, […] once daily for 20 days by HE staining based assay; assay type: organism-based; settings: in vivo, iv, 480 h, dose 5-15 mg/kg, time 20 day
In short: as §1, with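 “implanted” for “aged 4–5 weeks, given 2×10^6–3×10^6 MDA-MB-231-4175 cells”, “flank with about 2 mm³ TNBC PDX fragments.” for “flank.”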

[11] = biological target: T1, Signal transducer and activator of transcription 3; experiment: Inhibition of STAT3 phosphorylation at Ser727 residue in human MDA-MB-468 cells at 3 uM after 3 hrs by Western blotting analysis; assay type: cell-based

T1 sequence (P40763 whole entry): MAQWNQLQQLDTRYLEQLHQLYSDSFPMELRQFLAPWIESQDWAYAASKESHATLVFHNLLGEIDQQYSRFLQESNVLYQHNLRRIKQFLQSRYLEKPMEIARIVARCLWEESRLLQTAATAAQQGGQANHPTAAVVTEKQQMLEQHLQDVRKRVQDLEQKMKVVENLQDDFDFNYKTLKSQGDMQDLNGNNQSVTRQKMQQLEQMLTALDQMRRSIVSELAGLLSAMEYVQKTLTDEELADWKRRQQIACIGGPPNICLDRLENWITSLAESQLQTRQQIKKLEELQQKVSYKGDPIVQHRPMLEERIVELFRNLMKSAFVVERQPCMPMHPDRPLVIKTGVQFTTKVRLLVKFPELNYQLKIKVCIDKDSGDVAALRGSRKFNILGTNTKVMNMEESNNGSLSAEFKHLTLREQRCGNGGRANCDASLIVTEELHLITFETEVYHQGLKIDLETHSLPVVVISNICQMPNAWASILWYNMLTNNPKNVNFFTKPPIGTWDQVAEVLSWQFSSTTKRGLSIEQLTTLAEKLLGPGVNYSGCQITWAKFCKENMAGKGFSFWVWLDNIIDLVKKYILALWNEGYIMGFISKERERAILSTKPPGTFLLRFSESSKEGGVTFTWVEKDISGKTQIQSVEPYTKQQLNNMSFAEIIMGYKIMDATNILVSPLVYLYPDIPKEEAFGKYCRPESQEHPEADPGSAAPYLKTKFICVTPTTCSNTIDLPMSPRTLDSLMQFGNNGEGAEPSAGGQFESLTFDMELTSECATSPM

In the case of O=C(Cc1c(-c2ccccc2)nc2ccccn12)Nc1ccc2c(c1)S(=O)(=O)C=C2, the inhibition [1] is reported as “Dose-Dependent Effect”, the Activity [2] is reported as “Non-Toxic” and the inhibition [3] is reported as “Active”. The IC50 [4] was 6.79 µM, the Tmax [5] was 1.67 h and the inhibition [6] was “inactive”. For the same molecule, the Activity [7] was “Non-Toxic”, the viability at 1 µM [8] was 57.9% and the Activity [9] was 16.6%. For the same molecule, the Activity [10] was “Non-Toxic” and the inhibition [11] was “inactive”.
